From ChEMBL document CHEMBL1126807, “Inhibition of bone resorption by H+/K(+)-ATPase inhibitors” (J Med Chem, 1993)
Each block holds one compound with its values, some of them ahead of it.

Key:
[1] = organism: Rattus norvegicus; assay: Tested for the inhibition of bone resorption by measuring mean pit size at 10 e -5 M (sd 1012); assay type: functional
Method in brief: (§1)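 Osteoclasts mechanically disaggregated from neonatal rat long bones into Hepes-buffered medium 199, settled 30 s, allowed to attach to bone slices (2.5 mm²) for 15 min at 37 °C, washed, then cultured overnight in 10% newborn calf serum in Hanks-buffered MEM with or without drug. Cells removed with 10% NaOCl, slices gold-coated, entire surface scanned by SEM for pit number, pit size and resorbed plan area. Student's t-test.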

[2] = Tested for the inhibition of reversibility of hog gastric H+/K+-ATPase at 10 uM; assay type: functional, Sus scrofa, Stomach; design: scale not given: the % may be the effect or the level left
[3] = organism: Rattus norvegicus; assay: Tested for the inhibition of bone resorption in neonatal rat long bones by measuring mean total resorption at 10 e -8 M (sd 7210); assay type: functional; method in brief: as §1
[4] = organism: Rattus norvegicus; assay: Tested for the inhibition of bone resorption by measuring number of pits/slice at 10 e -7 M (sd 3.53); assay type: functional; method in brief: as §1
[5] = organism: Rattus norvegicus; assay: Tested for the inhibition of bone resorption by measuring mean total resorption at 10 e -5 M (sd 2675); assay type: functional; method in brief: as §1
[6] = organism: Rattus norvegicus; assay: Tested for the inhibition of bone resorption by measuring number of pits/slice at 10 e -5 M (sd 2.74); assay type: functional; method in brief: as §1
[7] = organism: Rattus norvegicus; assay: Tested for the inhibition of bone resorption by measuring mean pit size at 10 e -6 M (sd 963); assay type: functional; method in brief: as §1
[8] = organism: Rattus norvegicus; assay: Tested for the inhibition of bone resorption in neonatal rat long bones by measuring mean pit size at 10 e -8 M (sd 1498); assay type: functional; method in brief: as §1
[9] = organism: Rattus norvegicus; assay: Tested for the inhibition of bone resorption in neonatal rat long bones by measuring mean total resorption at 10 e -6 M (sd 4446); assay type: functional; method in brief: as §1
[10] = Tested for the inhibition of reversibility of hog gastric H+/K+-ATPase at 0.05 uM (200-fold dilution after pre-incubation); assay type: functional, Sus scrofa, Stomach; design: scale not given: the % may be the effect or the level left
[11] = organism: Rattus norvegicus; assay: Tested for the inhibition of bone resorption by measuring number of pits/slice at 10 e -6 M (sd 3.87); assay type: functional; method in brief: as §1
[12] = Tested for reversible inhibition against gastric H+/K+-ATPase isolated from porcine gastric microsomes; value ranges from […]; assay type: functional, Sus scrofa, Stomach
[13] = organism: Rattus norvegicus; assay: Tested for inhibition of bone resorption by osteoclasts in a bone slice assay in rats at 10 e -7 M; assay type: functional; method in brief: as §1
[14] = organism: Rattus norvegicus; assay: Tested for the inhibition of bone resorption in neonatal rat long bones by measuring mean total resorption at 10 e -7 M (sd 4081); assay type: functional; method in brief: as §1
[15] = organism: Rattus norvegicus; assay: Tested for the inhibition of bone resorption by measuring number of pits/slice at 10 e -8 M (sd 4.87); assay type: functional; method in brief: as §1
[16] = organism: Rattus norvegicus; assay: Tested for the inhibition of bone resorption by measuring mean total resorption at 10 e -7 M (sd 4088); assay type: functional; method in brief: as §1
[17] = organism: Rattus norvegicus; assay: Tested for the inhibition of bone resorption by measuring number of pits/slice at 10 e -6 M (sd 3.46); assay type: functional; method in brief: as §1
[18] = organism: Rattus norvegicus; assay: Tested for the inhibition of bone resorption by measuring mean total resorption at 10 e -5 M (sd 1111); assay type: functional; method in brief: as §1
[19] = organism: Rattus norvegicus; assay: Tested for the inhibition of bone resorption by measuring number of pits/slice at 10 e -7 M (sd 3.94); assay type: functional; method in brief: as §1
[20] = organism: Rattus norvegicus; assay: Tested for the inhibition of bone resorption by measuring number of pits/slice at 10 e -5 M (sd 1.88); assay type: functional; method in brief: as §1
[21] = organism: Rattus norvegicus; assay: Tested for the inhibition of bone resorption by measuring number of pits/slice at 10 e -8 M (sd 5.51); assay type: functional; method in brief: as §1
[22] = organism: Rattus norvegicus; assay: Tested for the inhibition of bone resorption by measuring mean total resorption at 10 e -8 M (sd 5079); assay type: functional; method in brief: as §1
[23] = Tested for the inhibition of reversibility of hog gastric H+/K+-ATPase at 2 uM; assay type: functional, Sus scrofa, Stomach; design: scale not given: the % may be the effect or the level left
[24] = organism: Rattus norvegicus; assay: Tested for the inhibition of bone resorption by measuring mean pit size at 10 e -7 M (sd 1032); assay type: functional; method in brief: as §1
[25] = organism: Rattus norvegicus; assay: Tested for the inhibition of bone resorption by measuring mean total resorption at 10 e -6 M (sd 3349); assay type: functional; method in brief: as §1
[26] = organism: Rattus norvegicus; assay: Tested for inhibition of bone resorption by osteoclasts in a bone slice assay in rats at 10 e -5 M; assay type: functional; method in brief: as §1
[27] = organism: Rattus norvegicus; assay: Tested for the inhibition of bone resorption by measuring mean pit size at 10 e -6 M (sd 814); assay type: functional; method in brief: as §1
[28] = Tested for reversible inhibition against gastric H+/K+-ATPase isolated from porcine gastric microsomes; value ranges from 3-10 uM; assay type: functional, Sus scrofa, Stomach
[29] = organism: Rattus norvegicus; assay: Tested for the inhibition of bone resorption by measuring mean pit size at 10 e -8 M (sd 1092); assay type: functional; method in brief: as §1
[30] = Tested for the inhibition of reversibility of hog gastric H+/K+-ATPase at 0.01 uM (200-fold dilution after pre-incubation); assay type: functional, Sus scrofa, Stomach; design: scale not given: the % may be the effect or the level left
[31] = organism: Rattus norvegicus; assay: Tested for the inhibition of bone resorption by measuring mean pit size at 10 e -5 M (sd 562); assay type: functional; method in brief: as §1

IC50 [12]: 10 µM | IC50 [13]: 2 µM
Compound: CCOC(=O)CCC(=O)c1cnc2c(OC)cccc2c1Nc1ccccc1C
Mean pit size [1]: 948 µm² | Activity [2]: 60% | Mean total resorption [3]: 8400 um2 | No. of pits/slice [4]: 4.67 | Mean total resorption [5]: 2040 um2 | No. of pits/slice [6]: 2.22 | Mean pit size [7]: 1190 µm² | Mean pit size [8]: 1450 µm² | Mean total resorption [9]: 4040 um2 | Activity [10]: 100% | No. of pits/slice [11]: 3.39 | Mean total resorption [14]: 4790 um2 | No. of pits/slice [15]: 5.89

IC50 [26]: 4 µM | IC50 [28]: 3 µM
Compound: CCOC(=O)c1cnc2c(OC)cccc2c1Nc1ccccc1C
Mean total resorption [16]: 9060 um2 | No. of pits/slice [17]: 9.17 | Mean total resorption [18]: 1270 um2 | No. of pits/slice [19]: 9.5 | No. of pits/slice [20]: 2.67 | No. of pits/slice [21]: 9.83 | Mean total resorption [22]: 8740 um2 | Activity [23]: 66% | Mean pit size [24]: 919 µm² | Mean total resorption [25]: 7300 um2 | Mean pit size [27]: 798 µm² | Mean pit size [29]: 926 µm² | Activity [30]: 90% | Mean pit size [31]: 477 µm²
